Results: publication PMC8851646 (ACS Omega, 2022)
pIC50: −log10 of the molar value. Converted amounts (≈) assume the structure as drawn. Where two headings read alike, the source gives them in different places.

Assays:
K. pneumoniae NB29017 [1] = experiment: Electron microscopy of cell surface material; type: cell-based, Klebsiella pneumoniae; conditions: grown in SM medium with 32 μg/mL compound
Procedure, shortened: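 K. pneumoniae NB29017 grown overnight with shaking at 37 °C in 10 mL SM medium, with or without test compound at 32 μg/mL. Diluted 1:50 into the same medium and grown to OD600 of about 2. Cells pelleted at 3000g and washed in Na-cacodylate pH 7.2. Fixed 2 h at 4 °C (2.5% glutaraldehyde, 1% tannic acid, 0.1 M Na-cacodylate, pH 7.2). Pelleted, taken up in cacodylate buffer and examined by electron microscopy.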

P. aeruginosa = conditions: against P. aeruginosa; cited from earlier work
[2] = tested on: K. pneumoniae wbbM mutant (NB29018) co-cultured with T. pyriformis; experiment: Tp/Kp co-culture assay with cell surface-defective wbbM mutant; type: cell-based, Klebsiella pneumoniae; conditions: Tp threshold 4625–18,500 Tp/mL
[3] = tested on: K. pneumoniae NB29017 co-cultured with T. pyriformis; experiment: T. pyriformis/K. pneumoniae; type: cell-based, Klebsiella pneumoniae
K. pneumoniae NB29017 [4] = experiment: Qualitative inhibition of mucoid appearance of colonies on solid LB agar; type: cell-based, Klebsiella pneumoniae; conditions: 4 fully mucoid, 0 nonmucoid, by eye
Procedure, shortened: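 Test compound dissolved in DMSO (12.8 mg/mL stock) and mixed into melted LB agar at 0–16 μg/mL final, then set in six-well plates. Mucoid wild-type NB29017 streaked for single colonies in each well. Plates incubated 18 h at 37 °C, then 2 h at 4 °C. Mucoid appearance scored by eye from 0 (none) to 4 (normal hypermucoid).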

[5] = Cytotoxicity in K562 cells; type: cell-based; conditions: human
Staphylococcus aureus = experiment: Antibacterial MIC, Gram-positive control; type: cell-based; conditions: read-out: MIC Sa
Red blood cell hemolysis = type: cell-based, sheep; conditions: sheep, erythrocytes from defibrinated sheep blood, pH 7.5
[6] = tested on: erythrocytes from defibrinated sheep blood; experiment: Red blood cell hemolysis; type: cell-based; conditions: Table 1; concentration causing 50% hemolysis
P. aeruginosa LpxC = target: T1, P. aeruginosa LpxC (Pseudomonas aeruginosa, UniProt P47205); experiment: Inhibition of purified LpxC enzyme; type: biochemical
T1 sequence (P47205 1-303): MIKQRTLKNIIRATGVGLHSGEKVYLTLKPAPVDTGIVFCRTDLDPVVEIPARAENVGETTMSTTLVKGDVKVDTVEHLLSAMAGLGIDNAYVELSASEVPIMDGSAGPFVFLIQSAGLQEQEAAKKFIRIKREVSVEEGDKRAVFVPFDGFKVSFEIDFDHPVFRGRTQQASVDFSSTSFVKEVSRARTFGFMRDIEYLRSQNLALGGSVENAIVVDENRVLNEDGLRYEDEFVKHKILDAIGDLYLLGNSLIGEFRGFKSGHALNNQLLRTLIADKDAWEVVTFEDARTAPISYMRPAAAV

K. pneumoniae NB29017 [7] = experiment: Kp-only counterscreen for direct antibacterial activity; type: cell-based; conditions: Klebsiella pneumoniae, NB29017, read-out: IC50 for Kp only, hit from the HTS
K. pneumoniae NB29017 [8] = experiment: Agar MIC; type: cell-based; conditions: Klebsiella pneumoniae, NB29017, read-out: agar MIC
K. pneumoniae (Kp) = experiment: Antibacterial MIC, broth; type: cell-based; conditions: Klebsiella pneumoniae, read-out: MIC, broth-based
[9] = read-out: Tp/Kp IC50, Table 2; expressed as μg/mL for comparison to agar values
[10] = read-out: IC50 Tp/Kp, Table 1; freshly dissolved powder, top concentration 20 μM

Row | SMILES | IC50 [3, 9] [µg/mL] | qualitative score on solid medium (K. pneumoniae NB29017 [4]; 2 μg/mL compound in agar) | qualitative score on solid medium (K. pneumoniae NB29017 [4]; 4 μg/mL compound in agar) | qualitative score on solid medium (K. pneumoniae NB29017 [4]; 8 μg/mL compound in agar) | qualitative score on solid medium (K. pneumoniae NB29017 [4]; 16 μg/mL compound in agar) | pIC50 [5] | MIC (Staphylococcus aureus) [µg/mL] | pIC50 [3, 10] | also measured
1 | C=CCSc1nnc(C)c(O)n1 [D1, C=CCSc1nnc(C)c(O)n1, reference compound] | 0.54 | 4 | 3 | slight | 1 | – | – | – | surface polysaccharide material by electron microscopy (K. pneumoniae NB29017 [1]): largely devoid of this; efficacy in an animal model of infection (P. aeruginosa): efficacy; activity in the Tp/Kp wbbM assay [2]: largely retained; pIC50 ([3]; read-out: Tp/Kp IC50, D1 control on the same plate, Tp set at 25000): 5.64; pIC50 ([3]; read-out: Tp/Kp IC50, D1 control on the same plate; Tp set at 25000): 5.56; pIC50 ([3]; read-out: median IC50 for D1 across 28 hit confirmation runs, standard deviation of 0.3): 5.70
2 | COc1ccc2nc(NC(=O)c3cc(=O)c4ccccc4o3)sc2c1 [compound 63, COc4ccc3N=C(NC(=O)C2=CC(=O)c1ccccc1O2)Sc3c4] | 0.04 | 0 | 0 | 0 | 0 | 4.46 | > 128 | 6.96 | hemolysis at 1 h (Red blood cell hemolysis): 8.3%; RBC hemolysis (HC50) [6]: 64 µM; qualitative score on solid medium (K. pneumoniae NB29017 [4]; 1 μg/mL compound in agar): 1
3 | CC(C)(N)C(NC(=O)c1ccc(OCC#CC2CC2)cc1)C(=O)NO (stereo not drawn) [compound 180, CC(C)(N)C(NC(=O)c1ccc(cc1)OCC#CC2CC2)C(=O)NO] | – | – | – | – | – | 4.16 | > 128 | 5.94 | pIC50 (P. aeruginosa LpxC): 7.40
4 | O=CN(O)CCCP(=O)(O)O [fosmidomycin] | – | – | – | – | – | – | – | – | pIC50 (K. pneumoniae NB29017 [7]): < 4.70; MIC (K. pneumoniae NB29017 [8]): 0.5 µg/mL (≈ 2.73 µM); MIC (K. pneumoniae (Kp)): > 128 µg/mL; pIC50 ([3]; read-out: IC50 for Tp/Kp, hit from the HTS): > 7.11
